Screens deposited in PubChem BioAssay by Sanford-Burnham Center for Chemical Genomics.
SENP1 inh: inhibitors of human SENP1 SUMO protease catalytic domain. recombinant SENP1 catalytic domain, CyPet-SUMO1-YPet FRET cleavage. inhibition, % at 10 µM. hit rate 0.21% among 360,000. AID 624204;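 active means inhibition at least 30% at 10 µM, raw YFP signal under a set limit, fluorescence ratio 0.5 to 1.5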;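 further: 0% = enzyme with DMSO and 100% = no enzyme wells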
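Controls: no-enzyme wells low, DMSO-plus-enzyme wells high control. Test system: human recombinant His6-tagged SENP1 catalytic domain enzyme. Reagent: SFCypet-SUMO1-SFYpet FRET protein substrate, 25 nM final. Doses: one dose per compound, 10 µM, 0.5% DMSO. Detection: FRET, CFP and YFP emission. Timing: 50 min reaction at room temperature.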
SENP8 block-1: inhibitors of human SENP8 protease | Q96LD8 | purified SENP8, Z-RLRGG-aminoluciferin cleavage, luminescence | inhibition, % at 10 µM | hit rate 1.2% among 330,000 | AID 2540; in the data active means inhibition above about 50%
SENP6 block: blocks the human protease SENP6. Q9GZR1. Recombinant SENP6 catalytic domain, aminoluciferin luminescence. inhibition, % at 10 µM. hit rate 1.8% among 330,000. AID 2599;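 active means inhibition above about 50% at the single tested dose, limit read from the data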;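 further: plate controls were DMSO wells with enzyme for no effect and DMSO wells lacking enzyme for full effect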
Target sequence (Q9GZR1 628-1112 limits assumed): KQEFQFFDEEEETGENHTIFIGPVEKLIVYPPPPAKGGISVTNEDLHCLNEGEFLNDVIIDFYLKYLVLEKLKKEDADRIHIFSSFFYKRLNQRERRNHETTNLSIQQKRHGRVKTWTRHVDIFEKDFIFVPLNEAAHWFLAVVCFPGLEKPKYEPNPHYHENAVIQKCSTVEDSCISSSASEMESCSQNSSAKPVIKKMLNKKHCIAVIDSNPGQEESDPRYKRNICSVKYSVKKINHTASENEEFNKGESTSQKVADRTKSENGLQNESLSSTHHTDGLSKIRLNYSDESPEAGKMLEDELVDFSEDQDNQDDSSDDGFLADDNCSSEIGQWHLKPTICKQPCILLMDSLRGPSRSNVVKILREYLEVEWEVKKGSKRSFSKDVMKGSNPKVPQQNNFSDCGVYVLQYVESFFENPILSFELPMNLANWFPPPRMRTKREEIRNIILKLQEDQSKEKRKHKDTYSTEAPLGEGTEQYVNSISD
SENP7 inh: SENP7 protease inhibition; recombinant SENP7, Z-RLRGG-aminoluciferin luminescence, 40 min; inhibition, % at 5 µM; hit rate 1.5% among 330,000;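 active means inhibition above about 50% at the single test dose, limit read from the data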;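 further: plate controls were DMSO with enzyme for no effect and no enzyme buffer wells for full effect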
SENP8 block-2: inhibitors of human SENP8 protease | Q96LD8 | recombinant SENP8, Nedd8 substrate fluorescence | inhibition, % at 20 µM | hit rate 0.64% among 360,000 | AID 602440; in the data active means inhibition mostly above about 40%, no sharp cut-off; inactive means mostly below about 27%
SENP8 conf: human SENP8 inhibition, confirmed; shares compounds with SENP7 inh; Recombinant SENP8, Z-RLRGG-aminoluciferin luminescence, 60 min; inhibition, % at 12.5 µM; hit rate 40% among 6,200; AID 488912;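 active means mean inhibition across replicates above about 50%, limit read from the data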
SENP6 conf: confirmation of human SENP6 protease inhibitors. inhibition, % at 12.5 µM. hit rate 58% among 6,200. shares compounds with SENP7 inh. recombinant SENP6, Z-RLRGG-aminoluciferin luminescence
SENP7 confirm: confirmation of human SENP7 protease inhibitors; AID 488917; shares compounds with SENP7 inh; inhibition, % at 12.5 µM; hit rate 69% among 6,200; recombinant SENP7, Z-RLRGG-aminoluciferin luminescence, 40 min
Casp3 select: caspase-3 inhibition (SENP selectivity assay); shares compounds with SENP7 inh; AID 488918; purified caspase-3, Z-DEVD-aminoluciferin luminescence, 60 min; hit rate 60% among 6,200; inhibition, % at 12.5 µM;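 active means mean inhibition above about 50%, limit read from the data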;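 further: plate controls were enzyme with DMSO for no effect and wells without caspase-3 for full effect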
Luc interf: counter-screen for SENP inhibitors: luminescence interference; Pre-incubated SENP8/Z-RLRGG-aminoluciferin, luciferase luminescence interference; inhibition, % at 12.5 µM; hit rate 39% among 6,200; shares compounds with SENP7 inh;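 active means mean inhibition above about 50% when retested at one dose, limit read from the data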;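 further: plate controls were DMSO wells with completed reaction for no effect and substrate without enzyme for full effect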
* = called active by the depositor; . = no result given. An excerpt weighted towards active compounds, which were near 2.5% of everything screened.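 How the source made its calls, unless noted: active means mean inhibition above about 50% in the one-dose retest (limit read from the data); inactive means the rest.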

SMILES	SENP1 inh	SENP8 block-1	SENP6 block	SENP7 inh	SENP8 block-2	SENP8 conf	SENP6 conf	SENP7 confirm	Casp3 select	Luc interf
Nc1ccc(-c2cnc3ccccc3n2)cc1	-37	55*	62*	62*	-100	59*	55*	86*	75*	61*
CC(C)(C)c1ccc(C(=O)Nc2cccnc2)cc1	0	53*	69*	62*	9	12	55*	86*	66*	62*
C/C(COc1ccccc1)=N\NC(=O)c1nnn(-c2nonc2N)c1CSc1ccc(C)cc1	-1	.	.	.	11	.	.	.	.	.
CC1Cc2ccccc2N1C(=O)CN1CCC(n2nnc3cc(C(F)(F)F)ccc32)CC1 (centres undefined)	0	-4	-8	7	14	.	.	.	.	.
CC(C)[C@@H]1Cc2[nH]c(=S)[nH]c(=O)c2[C@H](CCc2ccccc2)O1	0	.	.	.	7	.	.	.	.	.
O=C(O)C1Cc2ccccc2CN1C(=O)c1ccccc1 (centres undefined)	0	-2	-2	5	12	.	.	.	.	.
Cc1ccc(C(=O)n2c(N)nc3ccccc32)cc1	0	91*	86*	97*	-30	90*	95*	101*	96*	66*
Cc1[nH][nH]c(=O)c1N=Nc1ccc(Br)c(Cl)c1	5	86*	94*	71*	28	40	49	44	46	-4
O=C(O/N=C1/CCCc2occc21)c1ccc(F)cc1	3	83*	87*	88*	11	37	88*	79*	66*	17
Cc1c(CCNC=O)cc(C)c2c3c(oc12)CCCC3	-5	.	.	.	-25	.	.	.	.	.
COc1cc(NC(=O)C2CCN(S(=O)(=O)c3ccc4[nH]c(=O)oc4c3)CC2)cc(OC)c1	2	0	13	1	16	.	.	.	.	.
CN(C(=O)c1cccc(NC(=O)Cc2ccc(NC(=O)C3CCN(S(=O)(=O)c4cccc([N+](=O)[O-])c4)CC3)cc2)c1)C1CC1	1	.	.	.	0	.	.	.	.	.
CCOC(=O)CNC(=O)CSc1ncnc2c1cnn2-c1ccc(C)cc1	2	39	52*	13	-30	13	15	14	46	8
Cc1ccc(-n2nc3cc(C)c(NC(=S)NC(=O)/C=C/c4ccco4)cc3n2)cc1	-17	10	33	-1	-162	.	.	.	.	.
COc1ccc(C(=O)Nc2nnc(SCC(=O)NCc3ccco3)s2)c(OC)c1	-1	20	57*	52*	-67	-6	32	68*	59*	-1
CCn1c(CN2CCOCC2)nnc1SCC(=O)Nc1cccc(C)c1	0	-1	10	3	4	.	.	.	.	.
O=c1c2cc(F)ccc2sn1-c1ccccc1	1	75*	84*	22	5	83*	84*	96*	88*	77*
N#Cc1ccccc1Sc1ccccc1C(=O)Nc1ccc2ccccc2c1	0	6	13	4	1	.	.	.	.	.
Cc1cccc2cc(C(c3nnnn3CC3CCCO3)N3CCc4ccccc4C3)c(=O)[nH]c12 (centres undefined)	.	38	67*	49	.	-1	27	6	9	3
CC1=NN(c2cccc([N+](=O)[O-])c2)C(=O)C1	2	3	24	17	21	.	.	.	.	.
CC(C)(C)c1ccc(NC(=O)c2ccsc2)cc1	3	82*	86*	82*	21	86*	85*	98*	78*	29
COc1cc(C)nc(NS(=O)(=O)c2ccccc2Cl)n1	-1	-7	4	52*	5	-25	-17	-6	-5	-6
Cc1cccc(N/C=C/C(=O)c2cccs2)c1C	-30	95*	95*	94*	-22	11	99*	102*	95*	95*
O=C(Nc1ccc(S(=O)(=O)N2CCCCC2)cc1)C1CC(=O)N(c2ccc(Cl)cc2)C1 (centres undefined)	2	2	-16	3	0	.	.	.	.	.
CS(=O)(=O)c1ccc2nc(NC(=O)c3cccs3)sc2c1	0	84*	91*	89*	-354	-30	79*	95*	88*	60*
SMILES	SENP1 inh	SENP8 block-1	SENP6 block	SENP7 inh	SENP8 block-2	SENP8 conf	SENP6 conf	SENP7 confirm	Casp3 select	Luc interf
O=C(Nc1ccccn1)c1ccc(Cl)s1	2	26	60*	66*	6	30	38	78*	74*	56*
Cc1ccccc1COc1ccc2oc(C)c(C(=O)O)c2c1	2	2	-7	-3	3	.	.	.	.	.
Oc1[nH]c2ccccc2c1N=Nc1ccccn1	8	.	.	.	21	.	.	.	.	.
CCCCNC(=O)c1sc(=S)n2c1[nH]c(=O)c1ccccc12	-1	21	85*	-1	29	49	41	17	3	21
CCN(CC)C(=O)Cn1cc(C(=O)C(=O)N2CCN(C)CC2)c2ccccc21	-5	-9	-3	9	-3	.	.	.	.	.
O=C(Nc1cnc2ccccn2c1=O)c1ccc(Cl)cc1Cl	1	7	66*	69*	-140	57*	59*	76*	82*	22
COc1ccc(/C(N)=N/OC(=O)CSc2ccccc2)cc1	0	42	77*	63*	13	57*	65*	87*	.	41
CC(=O)Nc1ccc2nsnc2c1	0	3	-9	-2	-315	.	.	.	.	.
COc1ccc2oc(=N)c(C(=O)Nc3ccccc3)cc2c1	-84	45	62*	72*	-203	34	35	69*	57*	20
Cc1ccc2nc(-c3ccc(NC(=O)C4CCCO4)cc3)[nH]c2c1 (centres undefined)	1	8	53*	40	-268	45	41	68*	58*	45
COc1ccc([C@@H]2CC(=O)[C@@H]3CN(S(=O)(=O)c4ccc(C)cc4)[C@H](c4ccccc4)C[C@@H]3N2S(=O)(=O)c2ccccc2)cc1	0	.	.	.	16	.	.	.	.	.
O=C(Nc1ccc(N2CCCC2)cc1)c1cccc(Cl)c1	1	87*	88*	94*	30	3	56*	51*	73*	9
